# Screening results from PubChem BioAssay.
# M1 ag: agonists of M1 muscarinic receptor. CHO-M1 cells, Fluo-4 calcium fluorescence, agonist mode; stronger effect = higher value. B-score at 10 µM. actives 3% (n = 64,000);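 active = fluorescence rise, raw or as B-score row- and column-corrected plate score, outside the 99.7% band of its plate's samples, either direction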
# S1P3 agonist: agonists of human S1P3 receptor; actives 0.1% (n = 60,000); Q99500; S1P3 NFAT-BLA reporter cells, agonism, FRET ratio; relative to 1 µM S1P, basal subtracted; activation, % at 4.5 µM;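 active = activation above the screen-wide mean plus 3 SD, cut at about 4.5% in these data, passing the limit was not always enough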
#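 Assay system: CHO cells stably expressing human S1P3, Gα16 and NFAT-β-lactamase reporter. Timing: overnight plating, 4 h compound 37 °C, 2 h substrate RT. Signal: β-lactamase FRET emission ratio 460/535 nm. Measure: percent activation versus median 1 µM S1P response, basal-subtracted, per plate. Repeats: primary screen single test, confirmation screen in triplicate.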
# M1 antagonist: antagonists of rat M1 muscarinic receptor. P08482. actives 3.4% (n = 64,000). AID 628. B-score at 10 µM. CHO-M1 cells, Fluo-4 calcium, ACh EC80 antagonist mode; stronger effect = lower value;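 active = calcium fluorescence response, raw or row-and-column corrected B-score, differing from the plate sample mean either way at a set confidence level, mostly lower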
# Target sequence (P08482 whole entry, looked up): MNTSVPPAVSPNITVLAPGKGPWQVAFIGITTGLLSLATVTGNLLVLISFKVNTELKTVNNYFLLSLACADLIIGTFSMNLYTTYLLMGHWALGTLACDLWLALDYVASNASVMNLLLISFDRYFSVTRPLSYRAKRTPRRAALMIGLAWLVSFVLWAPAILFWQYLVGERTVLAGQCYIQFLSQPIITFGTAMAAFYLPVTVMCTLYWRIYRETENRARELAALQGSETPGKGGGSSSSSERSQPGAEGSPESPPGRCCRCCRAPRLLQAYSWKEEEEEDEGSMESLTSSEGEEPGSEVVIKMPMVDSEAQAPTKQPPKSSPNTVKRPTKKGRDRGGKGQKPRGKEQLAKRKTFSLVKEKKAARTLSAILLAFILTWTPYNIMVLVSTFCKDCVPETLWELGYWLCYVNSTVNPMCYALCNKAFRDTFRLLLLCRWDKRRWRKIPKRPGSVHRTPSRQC
# S1P1 ag pot: agonists and agonism potentiators of human S1P1 receptor | P21453 | activation, % at 9.5 µM | actives 0.57% (n = 56,000) | S1P1 CRE-bla cells, forskolin, beta-lactamase FRET, potentiator mode; S1P1 agonist co-added at EC20, 2 nM; 100% = saturating reference agonist, 0% = basal;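 active = activation above a cutoff set at the mean activation of all tested compounds plus 3 SD, cut at about 54% in these data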;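 note: forskolin at 4 µM as EC80 and the EC20 agonist is SEW2871; 100% = SEW2871 at its EC100 plus forskolin at EC80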
# D1 allo mod: D1 dopamine receptor (human) allosteric modulation; P21728; HEK293 D1, CRE-luciferase, dopamine EC30 potentiation; actives deviate in either direction; B-score at 10 µM; actives 5.9% (n = 58,000); AID 641;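 active = luminescence count or its row- and column-corrected plate score outside the 99.7% band of the plate's sample wells, on either side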
# D1 PAM confirm: confirmation of human D1 dopamine receptor allosteric modulators | shares compounds with D1 allo mod | HEK293 D1 CRE-luciferase, dopamine EC30 potentiation; stronger effect = higher value | luminescence at 10 µM | actives 88% (n = 2,200);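 active = luminescence in either of two replicates above the same-plate mean plus 3 SD of the low-dose dopamine control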
# D1 ag no DA: secondary test of D1 modulators: activity without dopamine; luminescence at 10 µM; shares compounds with D1 allo mod; actives 0.8% (n = 1,900); HEK293 D1 CRE-luciferase, luminescence, no dopamine; stronger effect = higher value; in the data active = luminescence above about 3900
# Isoprot counter: isoproterenol response counter-screen activity for D1 modulators; shares compounds with D1 allo mod; HEK293 D1 CRE-luciferase, isoproterenol EC30 counter-screen; stronger effect = higher value; luminescence at 10 µM; actives 63% (n = 2,200);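 active = luminescence in either replicate above plate mean of wells with a partly effective reference agonist dose plus 3 SD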;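 note: isoproterenol raises cAMP through native beta-adrenoceptor Gs so signal bypasses D1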
# The depositor's hits bear a star; . = no result shown. The list is not random: actives were taken first. Their share in the collection is about 11%.
SMILES,M1 ag,S1P3 agonist,M1 antagonist,S1P1 ag pot,D1 allo mod,D1 PAM confirm,D1 ag no DA,Isoprot counter
O=C(CSc1ccc(-c2ccc(F)cc2)nn1)N1CCCCC1,0.74,-1,-0.093,2,-2.9,.,.,.
Cn1c(=O)n(CCC(=O)O)c2ccccc21,0.62,0,-0.059,-9,-0.58,.,.,.
Cc1cccc(-c2c3c(=O)n(C)c(=O)n(C)c3c3cccnn23)c1,-0.2,22,-0.63,-9,22*,23480*,1672,4468*
NC(=O)c1ccccc1NC(=O)CCCN1C(=O)CCC1=O,-0.32,-1,0.28,-5,-0.013,.,.,.
O=C(Nc1nonc1NC(=O)C1CCCCC1)C1CCCCC1,-0.77,-1,-0.96,-4,17*,25348*,1748,4640*
COc1nccc(Nc2ccccc2)c1C#N,-0.24,-1,0.44,-10,6.6*,14732*,.,3068*
N#Cc1ccc(CSc2nnc(-c3cccs3)n2-c2ccccc2)cc1,0.092,0,-0.72,31,1.1,.,.,.
CCCn1c(=NC(=O)c2ccco2)c(C(=O)OCC)cc2c(=O)n3ccccc3nc21,0.81,0,-1.1,.,6.1*,16752*,1572,2932
COc1ccc(CCNC(=O)COc2ccc(S(=O)(=O)N3CCOCC3)cc2)cc1,0.3,1,0.27,3,0.65,.,.,.
CCOC(=O)c1nn(-c2ccccc2)c(C(=O)OCC)c1N,0.054,1,0.58,-6,11*,15940*,1480,3820*
O=C(COc1nnnc2ccccc12)N1CCCc2ccccc21,-0.072,0,-0.27,-3,0.0036,.,.,.
COc1cc(NC(=O)c2nnn(Cc3ccc(SC)cc3)c2N)cc(OC)c1,0.0018,-1,0.023,12,1.5,.,.,.
COC(=O)c1ccccc1NC(=O)C1CCN(S(=O)(=O)c2cc(C)ccc2OC)CC1,1.3,0,0.41,.,17*,16104*,1660,4268*
O=C(O)CNS(=O)(=O)c1ccc(Br)s1,-0.087,-1,0.82,10,-0.57,.,.,.
CS(=O)(=O)N(CC(=O)NCc1ccc2c(c1)OCO2)Cc1ccccc1,-0.61,-1,-1,-10,0.88,.,.,.
CC(=O)c1cc(C#N)c(SCc2ccncc2)nc1C,-1.9,-6,-0.49,-10,5.6*,8540*,1916,3256
CCc1n[nH]c2c1/C(=N\O)CC(c1ccccc1)C2 (centres undefined),1.1,0,-0.13,14,4.3*,7364*,1120,2680
COC(=O)C1=C(CN2CCCc3ccccc32)NC(=O)NC1c1ccc(F)cc1 (centres undefined),1.2,-1,0.68,-27,0.32,.,.,.
COc1nc(N2CCCCCC2)nc(N2CCCCCC2)n1,-0.2,-2,0.45,3,0.018,.,.,.
N#CC1=C(N)S[C@H](C(=O)C23CC4CC(CC(C4)C2)C3)[C@H]1c1ccncc1,-0.22,-1,-0.095,-14,12*,12784*,1676,5388*
Cc1ccc(S(=O)(=O)NCCC(=O)NC2CCCC2)cc1,0.088,.,0.85,.,0.31,.,.,.
COc1ccc(C2C(C#N)=C(N)OC(C(C)(C)C)=C2C#N)cc1OC (centres undefined),0.37,-1,-0.41,-20,3.2,.,.,.
Nc1c(C(=O)c2ccc(F)cc2)oc2ccccc12,0.065,-2,0.018,5,11*,24288*,1764,3684*
COc1cccc2cc(C(=O)Nc3cccnc3N3CCOCC3)c(=O)oc12,1.3,.,-0.04,.,-0.0013,.,.,.
CCOc1ccc2[nH]c(=O)c(CN(CCO)C(=O)c3ccccc3F)cc2c1,0.13,-1,0.016,1,0.064,.,.,.
SMILES,M1 ag,S1P3 agonist,M1 antagonist,S1P1 ag pot,D1 allo mod,D1 PAM confirm,D1 ag no DA,Isoprot counter
CC(C)n1c(=S)[nH]c2c1c(=O)[nH]c(=O)n2C,.,-2,.,-6,.,.,.,.
COc1ccc(-c2csc(NC(=O)c3cc(C)on3)c2C#N)cc1OC,-0.49,-1,0.43,-6,10*,17944*,1716,3748*
CCOc1ccc(C(C)=O)cc1COc1ccc(-n2cnnn2)cc1,-0.24,-2,-0.9,20,5.9*,15484*,1632,3708*
O=C(CSc1ccc2nnc(-c3ccccn3)n2n1)NCc1ccco1,0.15,0,0.28,-4,0.064,.,.,.
N#Cc1c2n(c3c(=O)n(Cc4ccccc4Cl)cnc13)CCCC2,0.27,0,0.11,5,3.4*,9264*,1636,3972*
CCCc1[nH]nc2c1C1(C(=O)N(C(C)C)c3ccccc31)C(C#N)=C(N)O2 (centres undefined),0.67,0,-0.22,-6,2,.,.,.
Nc1ccc(-c2n[nH]c(=O)c3ccccc23)cc1N,0.0048,.,-0.027,.,0.63,.,.,.
COC(=O)c1c(NC(=O)c2ccco2)sc(C(=O)N2CCCC2)c1C,.,0,.,23,6.9*,12140*,.,3380*
COc1ccc(-c2noc(CN(C(=O)c3ccc(OC(C)=O)cc3)C(C)C)n2)cc1OC,-0.18,0,-0.46,-47,3.9*,7848*,1480,3484*
COc1ccccc1C(=O)Nc1ccc(S(=O)(=O)Nc2cc(C)on2)cc1,0.51,.,0.93,.,1,.,.,.
CCCCC(SCC(=O)Nc1ccccc1)C(=O)O (centres undefined),0.2,-1,-0.59,15,0.015,.,.,.
N#C/C(=C1/CCCCCN1)c1nc2ccccc2s1,-0.0075,0,0.33,7,6.2*,8248*,1304,3136*
Cc1cccc(-n2c(=O)[nH]c3c(C(N)=O)nc(CC(C)C)nc32)c1,-0.003,0,0.21,-11,11*,15452*,1444,3380*
O=S(=O)(c1ccc(Oc2ccc(Br)cc2)cc1)N1CCOCC1,-0.1,-1,0.9,29,-0.9,.,.,.
CNc1nc(SC)nc(N2CCOCC2)n1,-0.3,0,1.4,-24,11*,17184*,2056,3676*
COc1nc(N(C#N)CC(N)=O)nc(N2CCCC2)n1,-0.55,1,0.096,-28,8.4*,20228*,1780,6184*
O=C(CSc1nnnn1-c1ccccc1)N1CCc2ccccc2C1,0.22,-1,-0.84,2,5.4*,5840*,.,2452
COC(=O)c1c(NC(=O)Cc2cccs2)sc2c1CCC(C)C2 (centres undefined),-1.5,-1,-0.0058,-27,4.9*,8816*,1552,2860
